Laboratory results from ChEMBL document CHEMBL4229525, “Anti-angiogenic and anticancer effects of baicalein derivatives based on transgenic zebrafish model” (Bioorg Med Chem, 2018).
pIC50: −log10 of the molar value. Active and inactive are the calls of the source. No cut-off for these calls is given here.

How the values were obtained:
Danio rerio [1] = species: Danio rerio; experiment: Antiangiogenic activity in 24 to 72 hrs post fertilized zebra fish embryo harboring fli1:EGFP after 48 hrs by fluorescence microscopic analysis; type: functional
Outline: (§1)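 Tg(fli1:EGFP) zebrafish: 20 dechorionated 24 hpf embryos per group in 1 mL embryo water with compound (1, 5, 10, 25, 50, 75, 100, 150, 200 μM), 28.5 °C for 48 h. Embryos anaesthetised in 0.016% tricaine; ISVs imaged by fluorescence microscopy at 72 hpf and scored for vessel defects and overall morphology. SU5416 positive control.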

Danio rerio [2] = species: Danio rerio; experiment: Toxicity in 24 to 72 hrs post fertilized zebra fish embryo harboring fli1:EGFP; type: organism-based; details: zebrafish, in vivo
Outline: (§2)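 Dechorionated Tg(fli1:EGFP) embryos at 24 hpf, 20 per group, were kept in 1 mL embryo water with compound at 28.5 °C for a further 48 h. Compound was tested at 1, 5, 10, 25, 50, 75, 100, 150 and 200 μM. At 72 hpf, embryos anaesthetised with 0.016% tricaine had their ISVs imaged by fluorescence microscopy, with SU5416 as positive control. Definitions used: LOEC is anti-angiogenic effect in most larvae; LOTC is lowest toxic concentration; LC100 is total embryo lethality. TI = LOTC/LOEC; AI = LC100/LOEC.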

[3] = Toxicity index, ratio of MTC for 24 to 72 hrs post fertilized zebra fish embryo harboring fli1:EGFP to MEC for antiangiogenic activity in 24 to 72 hrs post fertilized zebra fish embryo harboring fli1:EGFP; type: organism-based, Danio rerio; details: fli1:EGFP transgenic, zebrafish, in vivo; outline: as §2
[4] = Antiangiogenic index, ratio of LC100 for 24 to 72 hrs post fertilized zebra fish embryo harboring fli1:EGFP to MEC for antiangiogenic activity in 24 to 72 hrs post fertilized zebra fish embryo harboring fli1:EGFP; type: toxicity, organism-based, Danio rerio; details: fli1:EGFP transgenic, zebrafish, in vivo; outline: as §2
Danio rerio [5] = species: Danio rerio; experiment: Antiangiogenic activity in 48 hrs post fertilized zebra fish embryo harboring fli1:EGFP assessed as inhibition of intersegmental vessel formation by fluorescence microscopic analysis; type: functional, organism-based; outline: as §1
Danio rerio [6] = species: Danio rerio; experiment: Antiangiogenic activity in 48 hrs post fertilized zebra fish embryo harboring fli1:EGFP assessed as inhibition of intersegmental vessel formation at 50 uM by fluorescence microscopic analysis; type: functional; outline: as §1
Danio rerio [7] = species: Danio rerio; experiment: Antiangiogenic activity in 48 hrs post fertilized zebra fish embryo harboring fli1:EGFP assessed as inhibition of dorsal long axis blood vessel formation at 50 uM by fluorescence microscopic analysis; type: functional; outline: as §1
Danio rerio [8] = species: Danio rerio; experiment: Toxicity in 48 hrs post fertilized zebra fish embryo harboring fli1:EGFP assessed as morphological changes at 5 to 50 uM; type: organism-based; details: zebrafish, in vivo; outline: as §1
Danio rerio [9] = species: Danio rerio; experiment: Antiangiogenic activity in 48 hrs post fertilized zebra fish embryo harboring fli1:EGFP assessed as changes in blood vessel formation at late stage embryos by fluorescence microscopic analysis; type: functional, organism-based; outline: as §1
HUVEC [10] = experiment: Cytotoxicity against HUVEC assessed as inhibition of cell proliferation after 48 hrs by CCK8 assay; type: cell-based, Homo sapiens
Outline: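 HUVECs were seeded at 3000/well in EGM-2 and allowed 12 h to attach, then exposed 48 h to compound (5–50 μM) or 0.1% DMSO vehicle. Growth was read by CCK-8 absorbance at 450 nm, in triplicate, and IC50 was calculated from the concentration–response data.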

HUVEC [11] = experiment: Antimigratory activity in HUVEC at 25 uM after 8 hrs by crystal violet staining based Boyden chamber assay relative to control; type: functional, Homo sapiens
Outline: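 Boyden chamber with 8 μm pores, 8000 HUVECs/well, compound or vehicle in the top chamber, 8 h migration. Non-migrated cells removed by swab; migrated cells fixed in 100% methanol, stained with 0.05% crystal violet and counted manually in four random fields per well. Three replicate wells; % inhibition relative to control set at 100%; mean ± SEM, n=3.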

HUVEC [12] = experiment: Antiangiogenic activity in HUVEC assessed as inhibition of capillary-like tube formation after 12 hrs by matrigel-based microscopic analysis; type: functional, cell-based; details: Homo sapiens
Outline: (§3)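 Growth-factor-reduced Matrigel solidified 120 min at 37 °C; 2×10⁴ HUVECs/well in EGM-2 with compound or 2 μM SU5416, 12 h. Networks imaged at 100× and tube length quantified in four random fields; mean ± SEM, n=3.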

HUVEC [13] = experiment: Antiangiogenic activity in HUVEC assessed as inhibition of capillary-like tube formation at 25 uM after 12 hrs by matrigel-based microscopic analysis; type: functional; details: Homo sapiens; outline: as §3
HUVEC [14] = experiment: Antiangiogenic activity in HUVEC assessed as inhibition of capillary-like tube formation at 50 uM after 12 hrs by matrigel-based microscopic analysis; type: functional; details: Homo sapiens; outline: as §3
HUVEC [15] = experiment: Antiangiogenic activity in HUVEC assessed as inhibition of capillary-like tube formation at 100 uM after 12 hrs by matrigel-based microscopic analysis; type: functional; details: Homo sapiens; outline: as §3
A549 [16] = experiment: Antiproliferative activity against human A549 cells after 48 hrs by MTT assay; type: functional, cell-based; details: A549, 48 h
Outline: (§4)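 A549 or L929 fibroblasts seeded at 4×10⁴ cells/mL in DMEM with 10% FBS, 5% horse serum and penicillin/streptomycin, 37 °C, 5% CO₂. After 24 h, compound added for 48 h. MTT read at 570 nm; viability = OD treated/OD untreated ×100%; mean ± SD.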

L929 = experiment: Cytotoxicity against mouse L929 cells after 48 hrs by MTT assay; type: functional, cell-based; details: L929, 48 h; outline: as §4
A549 [17] = experiment: Induction of apoptosis in human A549 cells assessed as live cells at 1 uM after 48 hrs by Annexin-V-FITC/propidium iodide staining based flow cytometry (reference value: 75.2%); type: functional
Outline: (§5)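 A549 cells, 2×10⁵/well, were cultured for 24 h at 37 °C, 5% CO₂, then treated 48 h with 1, 4 or 8 μM compound. Staining used annexin V-FITC and PI, 30 min at 25 °C, followed by flow cytometry; Q3 was counted as early apoptotic and Q2 as late apoptotic.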

A549 [18] = experiment: Induction of apoptosis in human A549 cells assessed as early apoptotic cells at 1 uM after 48 hrs by Annexin-V-FITC/propidium iodide staining based flow cytometry (reference value: 15.2%); type: functional; outline: as §5
A549 [19] = experiment: Induction of apoptosis in human A549 cells assessed as late apoptotic cells at 1 uM after 48 hrs by Annexin-V-FITC/propidium iodide staining based flow cytometry (reference value: 4.05%); type: functional; outline: as §5
A549 [20] = experiment: Induction of apoptosis in human A549 cells assessed as necrotic cells at 1 uM after 48 hrs by Annexin-V-FITC/propidium iodide staining based flow cytometry (reference value: 5.45%); type: functional; outline: as §5
A549 [21] = experiment: Induction of apoptosis in human A549 cells assessed as live cells at 4 uM after 48 hrs by Annexin-V-FITC/propidium iodide staining based flow cytometry (reference value: 75.2%); type: functional; outline: as §5
A549 [22] = experiment: Induction of apoptosis in human A549 cells assessed as early apoptotic cells at 4 uM after 48 hrs by Annexin-V-FITC/propidium iodide staining based flow cytometry (reference value: 15.2%); type: functional; outline: as §5
A549 [23] = experiment: Induction of apoptosis in human A549 cells assessed as late apoptotic cells at 4 uM after 48 hrs by Annexin-V-FITC/propidium iodide staining based flow cytometry (reference value: 4.05%); type: functional; outline: as §5
A549 [24] = experiment: Induction of apoptosis in human A549 cells assessed as necrotic cells at 4 uM after 48 hrs by Annexin-V-FITC/propidium iodide staining based flow cytometry (reference value: 5.45%); type: functional; outline: as §5
A549 [25] = experiment: Induction of apoptosis in human A549 cells assessed as live cells at 8 uM after 48 hrs by Annexin-V-FITC/propidium iodide staining based flow cytometry (reference value: 75.2%); type: functional; outline: as §5
A549 [26] = experiment: Induction of apoptosis in human A549 cells assessed as early apoptotic cells at 8 uM after 48 hrs by Annexin-V-FITC/propidium iodide staining based flow cytometry (reference value: 15.2%); type: functional; outline: as §5
A549 [27] = experiment: Induction of apoptosis in human A549 cells assessed as late apoptotic cells at 8 uM after 48 hrs by Annexin-V-FITC/propidium iodide staining based flow cytometry (reference value: 4.05%); type: functional; outline: as §5
A549 [28] = experiment: Induction of apoptosis in human A549 cells assessed as necrotic cells at 8 uM after 48 hrs by Annexin-V-FITC/propidium iodide staining based flow cytometry (reference value: 5.45%); type: functional; outline: as §5
A549 [29] = experiment: Induction of apoptosis in human A549 cells assessed as caspase-3 activation at 1 to 8 uM by Ac-DEVD-pNA substrate based assay; type: functional, cell-based
Outline: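 A549 lysates were spun at 15,000 rpm for 15 min at 4 °C. Then 110 µg protein was mixed with reaction buffer and Ac-DEVD-pNA substrate (2 mM stock) and incubated 3 h at 37 °C. Caspase-3 activity was measured as released pNA at 405 nm.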

A549 [30] = experiment: Induction of apoptosis in human A549 cells assessed as live cells at 2.5 uM after 48 hrs by Annexin-V-FITC/propidium iodide staining based flow cytometry (reference value: 75.2%); type: functional
Outline: (§6)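 A549 cells were plated at 2 × 10⁵ per well and held at 37 °C, 5% CO₂ for 24 h before compound was added. After treatment, cells were stained with annexin V-FITC plus propidium iodide for 30 min at 25 °C. Quadrants were read by flow cytometry: Q3 early apoptotic, Q2 late apoptotic.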

A549 [31] = experiment: Induction of apoptosis in human A549 cells assessed as early apoptotic cells at 2.5 uM after 48 hrs by Annexin-V-FITC/propidium iodide staining based flow cytometry (reference value: 15.2%); type: functional; outline: as §6
A549 [32] = experiment: Induction of apoptosis in human A549 cells assessed as late apoptotic cells at 2.5 uM after 48 hrs by Annexin-V-FITC/propidium iodide staining based flow cytometry (reference value: 4.05%); type: functional; outline: as §6
A549 [33] = experiment: Induction of apoptosis in human A549 cells assessed as necrotic cells at 2.5 uM after 48 hrs by Annexin-V-FITC/propidium iodide staining based flow cytometry (reference value: 5.45%); type: functional; outline: as §6

O=C(COc1c(OCc2ccccc2)cc2oc(-c3ccccc3)cc(=O)c2c1O)N1CCNCC1
MEC (Danio rerio [1]): 5 µM
LC100 (Danio rerio [2]): 100 µM
MTC (Danio rerio [2]): 25 µM
selectivity ratio [3]: 5
selectivity ratio [4]: 20
inhibition (Danio rerio [5]): Dose-dependent effect
inhibition (INH) (Danio rerio [6]): 100%
inhibition (INH) (Danio rerio [7]): 100%
Activity (Danio rerio [8]): Non-Toxic
Activity (Danio rerio [9]): inactive
pIC50 (HUVEC [10]; Homo sapiens, HUVEC): 4.24
inhibition (INH) (HUVEC [10]; human, huvec): Dose-dependent effect
Activity (HUVEC [11]): <=50%
inhibition (HUVEC [12]): Dose-dependent effect
inhibition at 25 µM (HUVEC [13]): 24.9%
inhibition at 50 µM (HUVEC [14]): 54.2%
inhibition at 100 µM (HUVEC [15]): 72.6%
pIC50 (A549 [16]): 5.33
pIC50 (L929): 4.72
Activity (A549 [17]): 36.2%
Activity (A549 [18]): 32.9%
Activity (A549 [19]): 23%
Activity (A549 [20]): 7.92%
Activity (A549 [21]): 22.4%
Activity (A549 [22]): 36.3%
Activity (A549 [23]): 36%
Activity (A549 [24]): 5.4%
Activity (A549 [25]): 10.2%
Activity (A549 [26]): 22.5%
Activity (A549 [27]): 62.1%
Activity (A549 [28]): 2.15%
Activity (A549 [29]): Active

O=C(O)c1cc(O)c(O)c(O)c1 [GALLIC ACID]
Activity (A549 [30]): 39.5%
Activity (A549 [31]): 32.6%
Activity (A549 [32]): 20.2%
Activity (A549 [33]): 6.7%
